These results are taken from ChEMBL document CHEMBL1153592, “1,8-Naphthyridine-3-carboxamide derivatives with anticancer and anti-inflammatory activity” (Eur J Med Chem, 2009).

What is called pIC50 is the IC50 on a negative log10 scale, so that one unit is a factor of ten.

Assay [1] has as its system DU-145. The assay can be described thus: Cytotoxicity against human DU145 cells after 72 hrs by MTT assay. Type of assay: functional, cell-based. The following applies: DU-145, 72 h.
For assay [2], the system named is ECV-304. The assay can be described thus: Cytotoxicity against human ECV304 cells after 72 hrs by MTT assay. Type of assay: functional, cell-based. The following applies: for pIC50: Homo sapiens, ECV-304, 72 h, read-out: IC50. Background: Tetrazolium assays rely on reduction of a dye to a coloured formazan, in cell work by metabolically active cells.
Assay [3] can be described thus: Antiinflammatory activity in C57BL/6 mouse DC assessed as inhibition of LPS-induced IL1-beta production at 1 ug/ml after 24 hrs by ELISA. Type of assay: functional. In a few lines: (§1)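 Dendritic cells grown from femoral bone marrow of 8–12-week-old C57BL/6 mice in RPMI-1640 with 10% FBS and 20 ng/ml rmGM-CSF at 37 °C, 5% CO2. Day-6 immature DCs were stimulated with 10 ng/ml LPS plus compound for 24 h. Supernatant cytokine/chemokine measured by ELISA (pg/ml); % change = (B−A)/A×100, versus LPS-stimulated DCs alone.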
A general note: An ELISA detects its analyte on a solid surface through an enzyme-linked reagent.

The subject of assay [4] is PA-1. The assay can be described thus: Cytotoxicity against human PA1 cells after 72 hrs by MTT assay. Type of assay: functional, cell-based. The following applies: PA-1, 72 h.
The subject of assay [5] is K562. The assay can be described thus: Cytotoxicity against human K562 cells after 72 hrs by MTT assay. Type of assay: functional, cell-based. The following applies: K562, 72 h.
Assay [6] concerns KB. The assay can be described thus: Cytotoxicity against human KB cells after 72 hrs by MTT assay. The assay is classed as functional, cell-based.
Assay [7] deals with HBL-100. The assay can be described thus: Cytotoxicity against human HBL100 cells after 72 hrs by MTT assay. The assay is classed as functional, cell-based. The note with it: HBL-100, 72 h.
In assay [8] the test system is A549. The assay can be described thus: Cytotoxicity against human A549 cells after 72 hrs by MTT assay. Type of assay: functional, cell-based. The note with it: A549, 72 h.
Assay [9] is described as follows: Antiinflammatory activity in C57BL/6 mouse DC assessed as inhibition of LPS-induced IL-6 production at 0.1 ug/ml after 24 hrs by ELISA. Type of assay: functional. The method, boiled down: as §1
Assay [10] deals with SW-620. The assay can be described thus: Cytotoxicity against human SW620 cells after 72 hrs by MTT assay. Type of assay: functional, cell-based. The note with it: SW-620, 72 h.
Assay [11] has as its system MIA PaCa-2. The assay can be described thus: Cytotoxicity against human MIAPaCa2 cells after 72 hrs by MTT assay. The following applies: MIA PaCa-2, 72 h. The assay is classed as functional, cell-based.
The nature of assay [12]: Cytotoxicity against mouse NIH/3T3 cells after 72 hrs by MTT assay. The assay is classed as cell-based, NIH3T3. The following applies: for IC50: nih3t3; for pIC50: Mus musculus, NIH3T3, 72 h, read-out: IC50.
A short description of assay [13]: Antiinflammatory activity in C57BL/6 mouse DC assessed as inhibition of LPS-induced IL1-beta production at 0.1 ug/ml after 24 hrs by ELISA. The assay is classed as functional. In a few lines:
as §1

Assay [14] in a line: Antiinflammatory activity in C57BL/6 mouse DC assessed as inhibition of LPS-induced IL-6 production at 1 ug/ml after 24 hrs by ELISA. Type of assay: functional. In a few lines:
as §1

pIC50: −log10 of the molar value. Where only a bound is given, the exact number is not on record here.

`C#CCn1cc(C(=O)NC(C(=O)Nc2ccccc2)c2ccccc2)c(=O)c2ccc(Cl)nc21` (stereo not given): the pIC50 is 5.77 in assay [1]; < 5.00 in assay [2]; < 5.00 in assay [4]; 5.48 in [5]; 5.68 in assay [6]; 5.11 in assay [7]. Also, the pIC50 was < 5.00 in assay [8], 5.66 in [10] and 5.01 in [11]. For the same molecule, the “inhibition (INH)” value in assay [3] is 86.3%; in [9], 76.5%; in assay [13] it was 82%; in assay [14], 91.7%. In assay [12], the IC50 entry is given as “Not Active”.
For the molecule `C#CCn1cc(C(=O)NC(CC(=O)NC2CCCC2)c2ccccc2)c(=O)c2cc(F)c(Cl)nc21` (stereo not given), the pIC50 was < 5.00 in assay [1]; 5.29 in assay [2]; 6.17 in assay [4]; 5.14 in assay [5]; 5.31 in [6]; 5.70 in [7]. The negative logarithm of the IC50 (pIC50) in assay [8] was 5.21; in [10], 5.68; in assay [11] it was 5.36; in [12], 5.62. Besides, the “inhibition (INH)” value in [3] came to 102%; in assay [9], 80.1%; in [13] it was 83.4%; in assay [14], 100%.
As for `C#CCn1cc(C(=O)NC(C(=O)Nc2ccccc2)c2ccccc2)c(=O)c2cc(F)c(Cl)nc21` (stereo not given), the negative logarithm of the IC50 (pIC50) in [1] is 6.22; in assay [2], 5.04; in assay [4], 6.30; in assay [5], 5.30; in assay [6], 5.96; in assay [7], < 5.00. Besides, the pIC50 is < 5.00 in assay [8], 5.85 in assay [10] and < 5.00 in assay [11]. The “inhibition (INH)” value stood at 97% in assay [3], 84.4% in assay [9], 44.3% in [13] and 99.9% in assay [14]. Further, the IC50 entry in [12] is on record as “Not Active”.
As to `C#CCn1cc(C(=O)NC(CC(=O)Nc2ccccn2)c2ccccc2)c(=O)c2cc(F)c(Cl)nc21` (stereo not given), the pIC50 is 5.68 in [1]; < 5.00 in [2]; < 5.00 in assay [4]; < 5.00 in assay [5]; 5.64 in [6]; < 5.00 in assay [7]. The negative logarithm of the IC50 (pIC50) is < 5.00 in assay [8], 5.64 in assay [10], < 5.00 in [11] and 5.38 in assay [12]. Moreover, the “inhibition (INH)” value in assay [3] was determined as 109.6%; in assay [9], 75.5%; in [13] it was 83.4%; in [14] it was 99.1%.
As for `C#CCn1cc(C(=O)NC(CC(=O)Nc2ccccc2)c2ccccc2)c(=O)c2ccc(Cl)nc21` (stereo not given), the pIC50 in [1] was < 5.00; in assay [2], 5.40; in assay [4], 6.27; in assay [5], 5.11; in [6], < 5.00; in [7], 5.40. Moreover, the pIC50 in assay [8] was < 5.00; in [10] it was 5.54; in [11] it was 5.52; in [12], 5.36. The “inhibition (INH)” value in assay [3] was determined as 99.4%; in assay [9], 69.5%; in [13], 28.3%; in [14], 75.4%.
`C#CCn1cc(C(=O)NC(C(=O)NC2CCCC2)c2ccccc2)c(=O)c2cccnc21` (stereo not given): the negative-log IC50 (pIC50) in assay [1] is < 5.00; in [2] it was < 5.00; in [4], < 5.00; in [5] it was < 5.00; in assay [6], 5.35; in [7] it was < 5.00. The pIC50 in [8], in assay [10] and in [11] was < 5.00 throughout. Besides, the IC50 result in [12] is given as “Not Active”.
In the case of `COc1cccc2c1C(=O)c1c(O)c3c(c(O)c1C2=O)C[C@@](O)(C(=O)CO)C[C@@H]3O[C@H]1C[C@H](N)[C@H](O)[C@H](C)O1` [DOXORUBICIN], the negative logarithm of the IC50 (pIC50) in assay [1] was 7.00; in assay [4], 6.20; in [7], 6.62; in assay [10], 7.10; in assay [11] it was 6.82; in assay [12], 6.41. Besides, the IC50 entry in assay [2] (ecv-304) was “Not Active”.
In the case of `C#CCn1cc(C(=O)NC(C(=O)NC2CCCC2)c2ccccc2)c(=O)c2cc(F)c(Cl)nc21` (stereo not given), the pIC50 is 5.49 in assay [1]; 5.49 in [2]; 5.74 in [4]; 5.23 in assay [5]; 5.46 in assay [6]; 5.29 in [7]. For the same molecule, the negative-log IC50 (pIC50) in assay [8] was < 5.00; in [10], 5.47; in assay [11], 5.77; in [12], 6.40.
As for `C#CCn1cc(C(=O)NC(CC(=O)Nc2ccccn2)c2ccccc2)c(=O)c2ccc(Cl)nc21` (stereo not given), the pIC50 is 5.31 in assay [1]; < 5.00 in [2]; 5.77 in assay [4]; 5.23 in assay [5]; 5.28 in assay [6]; < 5.00 in assay [7]. Further, the pIC50 in [8] was < 5.00; in assay [10], 5.54; in assay [11], < 5.00. Besides, the “inhibition (INH)” value in assay [3] is recorded as 82%; in assay [9], 78.2%; in assay [13], 57.3%; in [14], 82.9%. Moreover, in assay [12], the IC50 entry was “Not Active”.
With `C#CCn1cc(C(=O)NC(CC(=O)NC2CCCCC2)c2ccccc2)c(=O)c2cc(F)c(Cl)nc21` (stereo not given), the pIC50 in assay [1] is 5.10; in assay [2], 5.01; in assay [4] it was 5.64; in assay [5] it was 5.21; in assay [6], < 5.00; in assay [7], < 5.00. The pIC50 in assay [8] was < 5.00; in [10] it was < 5.00; in assay [11], 5.31. Besides, the IC50 result in assay [12] is reported as “Not Active”.
As for `C#CCn1cc(C(=O)NC(C(=O)Nc2ccccc2)c2ccccc2)c(=O)c2cccnc21` (stereo not given), the negative-log IC50 (pIC50) in assay [1] was 5.06; in assay [2], < 5.00; in assay [4], 5.05; in assay [5], < 5.00; in [6], 5.52; in assay [7], < 5.00. In addition, the negative logarithm of the IC50 (pIC50) in [8], in assay [10] and in assay [11] was < 5.00 throughout. Besides, the “inhibition (INH)” value worked out at 64.6% in assay [3], 79.3% in assay [9], 39.9% in assay [13] and 79.3% in assay [14]. For the same molecule, the IC50 entry in [12] is “Not Active”.
For `C#CCn1cc(C(=O)NC(C(=O)NC2CCCCC2)c2ccccc2)c(=O)c2cc(F)c(Cl)nc21` (stereo not given), the negative-log IC50 (pIC50) in [1] was < 5.00; in [2], < 5.00; in assay [4], 5.74; in assay [5], < 5.00; in assay [6] it was < 5.00; in [7], < 5.00. For the same molecule, the pIC50 in assay [8] is < 5.00; in assay [10] it was < 5.00; in [11], < 5.00; in [12] it was 5.13.
